# Source: PubChem BioAssay
# Shown are actives, neighbours in structure and some others; about 5.5% of the full set was active somewhere.
# RAM inhibit: inhibitors of the yeast RAM network, primary screen, dse1pr::URA3 reporter, 5-FOA selection; S. cerevisiae dse1pr::URA3 reporter, 5-FOA growth OD615, 2 d; analog-sensitive cbk1-as2 kinase mutant strain; inhibition, % at 50 µM; 190,000 compounds, 1.8% hits;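 active means inhibition above a set limit, 3 SD over mean compound inhibition, cut at about 8.4% in these data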;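 further: 0% = DMSO-only wells with no growth and 100% = 10 µM 1-NA-PP1 full growth; inhibition rescues growth on 5-FOA so higher OD means more RAM inhibition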
# Cl transport mod: KCC2 cotransporter modulators, thallium flux, primary screen, cell-based, HEK293 KCC2, FluoZin-2 fluorescence, MLSMR; KCC2 cells, thallium flux FluoZin-2 fluorescence; B-score of Tl+ flux slope (higher = more flux/activation; lower = inhibition) at 10 µM; 190,000 compounds, 2.2% hits; AID 1456, 2008;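 active means thallium flux slope and its plate-corrected score both differing from the plate sample mean at a set confidence after two filtering rounds, in either direction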;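 further: slope of fluorescence scaled to starting intensity during 10 to 20 s after thallium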
# Yeast life ext: compounds extending yeast replicative lifespan, primary screen, S. cerevisiae, OD615 | AID 775, 2007 | S. cerevisiae growth with nicotinamide; deaD strain in restrictive glucose medium | 130,000 compounds, 0.68% hits | inhibition of the nicotinamide effect, % at 10 µM;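 active means inhibition above a set limit, placed 3 SD over the median of all compounds, cut at about 26% in these data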;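 further: 0% = nicotinamide-treated wells and 100% = cells grown without nicotinamide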
#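 Assay system: engineered S. cerevisiae DeaD replicative-lifespan strain, galactose-grown log-phase cells; Buffer or medium: CSMM-D glucose medium, restrictive; Probe or stimulus: nicotinamide 1.5 mM; Compound: single dose 10 µM compound, 0.25% DMSO; Schedule: 4 h preincubation then 48 h treatment at 30 °C; Technique: OD615 measurement.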
# WT yeast gro inh: growth inhibition of WT strain, primary screen, mitochondrial fusion inhibitor project, WT and mutant strains, chemical genetic. AID 1362, 2008. 190,000 compounds, 2.1% hits. inhibition, % at 10 µM. mitochondrial fusion phenotypic screen; in the data active means inhibition above about 58%; tested in S. cerevisiae
# BB579 growth dn: growth inhibitors of yeast BB579 in restrictive medium, primary screen, yeast lifespan-shortening project, S. cerevisiae; OD615, 48 h; 140,000 compounds, 0.51% hits; inhibition, % at 10 µM;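 active means inhibition above a set limit, 3 SD over the mean compound inhibition, cut at about 44% in these data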
#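 Assay system – yeast BB579 (DeaD) · Dosing – single compound dose of 10 µM, 0.25% DMSO final · Detection – OD615 turbidity measurement · Buffer or medium – CSMM-D restrictive synthetic medium containing dextrose (glucose) · Benchmarks – positive control amphotericin B 10 µg/mL · Incubation – 48 h exposure, 30 °C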
# * marks the source's active call; other numbers are inactive results; x = not tested or not shown; ! = not active in a repeat.
SMILES,RAM inhibit,Cl transport mod,Yeast life ext,WT yeast gro inh,BB579 growth dn
O=c1c2c([N+](=O)[O-])cc([N+](=O)[O-])cc2sn1-c1ccc(Br)cc1,2,0.98,-5,58,45*
Cc1ccc(C(=O)CC(=O)COc2ccc(Cl)cc2)cc1,4,21*,10,1,-3
CC(/C=N/n1c(-c2ccco2)n[nH]c1=S)=C\c1ccccc1,3,13*,-5,73*,18
O=C(Nc1nc2c(s1)CCCC2)c1cccnc1,1,-0.2,-11,15,-82
COc1ccc(/C=C/C(=O)c2cc(Br)ccc2OC(=O)c2ccco2)cc1OC,5,-0.16,2,65*,-25
CCn1c(C)nc2cc(C(=O)NNC(=O)CCC3CCCC3)ccc21,1,-0.73,4,-5,-14
Cc1ccccc1NC(=O)c1cc(C(=O)c2cc(Cl)ccc2O)cn(-c2ccccc2C)c1=O,3,-0.42,-1,39,-44
Cc1cc(C)cc(NC(=O)CN2CCC(NC(=O)Cc3ccccc3)CC2)c1,0,0.47,27*,-7,-5
O=S(=O)(c1ccc(Cl)s1)N1CCC(Cc2ccccc2)CC1,8.9*,-0.37,-8,37,-10
CC(=O)c1ccc(NC(=S)NC(C)c2ccc(Cl)cc2Cl)cc1 (configuration not stated),4,0.6,x,84*,x
CC(=O)c1ccc(C(=O)N2CCCC(CCC(=O)N(C)CCc3ccccn3)C2)s1 (configuration not stated),1,x,x,-9,x
Cc1csc(SC(C)C(=O)Nc2ccc(Cl)cn2)n1 (configuration not stated),2,0.36,-4,-14,-29
O=C1OC(c2cccs2)=N/C1=C/c1ccc(-c2cccc(C(=O)O)c2)o1,2,-0.44,x,3,x
O=C(COc1ccc2oc(-c3ccco3)cc(=O)c2c1)N1CCCCC1,0,0.5,x,8,x
C=CCc1cccc(/C=N/NC(=O)CCC(=O)Nc2ccc(C)cc2)c1O,4,-1.2,1,-8,-69
Brc1cnc(N2CCCCC2)nc1N1CCOCC1,2,x,-7,59*,-6
CCOc1cc(C2C3=C(CC(C)(C)CC3=O)OC3=C2C(=O)CC(C)(C)C3)cc([N+](=O)[O-])c1O,2,-0.27,x,-3,x
Cc1c(NC(=O)CSc2nnc(-c3cccc(Cl)c3)o2)c(=O)n(-c2ccccc2)n1C,0,-0.024,7,0,20
S=c1[nH]nc(-c2ccccn2)n1/N=C/c1cccs1,3,-0.091,0,-4,-13
COc1ccccc1CNC(=O)c1ccccc1OCc1ccc(F)cc1,6,-1.9,-4,67*,-13
O=C(ONc1ccc(N=NC(=O)c2ccccc2O)cc1)c1ccccc1,2,-0.03,4,38,-16
CCNC(=O)c1ccccc1SCc1ccccc1,0,-1.9,x,11,x
N/C(Cc1ccc(Cl)cc1)=N\OC(=O)c1ccccc1,-1,-0.024,-13,10,96*
O=C(Cc1cccs1)NCCSc1c(-c2ccc(Cl)cc2)[nH]c2ccccc12,8.9*,-0.2,8,42,-24
CNC(=O)C1CC(=O)N(Cc2ccc(OC)c(OC)c2)C(=Nc2ccc(OC)cc2)S1 (configuration not stated),1,0.2,-25,-10,12
SMILES,RAM inhibit,Cl transport mod,Yeast life ext,WT yeast gro inh,BB579 growth dn
COc1ccc(NC(=O)c2ccc(Cc3ccc(C)cc3)o2)cc1,3,-0.74,x,23,-26
O=C(Cn1c(=O)oc2cc(S(=O)(=O)N3CCCCCC3)ccc21)NC1CCCCC1,8.8*,2.2,-10,-13,-24
CCOC(=O)/C(=N/O)C1=NC(C)(C)Cc2cc(C)c(C)cc21,1,x,x,-18,x
Cc1ccc(-n2sc3ccccc3c2=O)cc1S(=O)(=O)N1CCCCC1,7,1.2,3,94*,-6
Cc1cccnc1NC(=S)Nc1ncccc1C,x,0.69,x,x,x
O=[N+]([O-])c1ccccc1/C=N/Nc1nnc(-c2ccccc2)c(-c2ccccc2)n1,2,0.77,-2,6,0
COc1ccccc1CN1C(=O)c2ccccc2C1C(=O)NC1CCC(C)CC1 (configuration not stated),1,-0.66,x,9,x
Cc1cc(-c2n[nH]c(=S)n2/N=C/c2ccc(Br)s2)n[nH]1,2,10*,0,10,-19
Cc1c(NC(=O)C(C)OC(=O)c2c3c(nc4ccccc24)CCC3)c(=O)n(-c2ccccc2)n1C (configuration not stated),2,-0.053,-2,7,-10
CCn1c(SCC(=O)Nc2ccc3c(c2)OCO3)nc2c(c1=O)SC(C)C2 (configuration not stated),3,-1.4,-10,-2,-4
O=C1NC(c2ccccn2)Nc2sc3c(c21)CCC3 (configuration not stated),0,-0.024,-8,-6,75*
COc1ccc(O[C@H]2C=C[C@@H](c3ccccc3)O[C@@H]2COC(=O)CC/C(C)=N/OC[C@@H](O)COCc2ccco2)cc1,7,-0.72,1,17,-29
COc1ccc(/C=N/Nc2nnc(Cc3ccc(OC)c(OC)c3)c(=O)[nH]2)cc1OC,9.7*,0.56,4,-10,-18
COc1ccc(N2CCN(C(=S)Nc3cccc(C)c3C)CC2)cc1,10*,x,4,19,-74
Cc1cc([N+](=O)[O-])ccc1NC(=S)NC(=O)Cc1ccccc1,4,8.5*,-10,8,-33
CC(CCCC(C)(C)O)NCCO (configuration not stated),x,x,x,23,x
CC(=O)O[C@]1(C(C)=O)CC[C@H]2[C@@H]3C[C@H](C)C4=CC(=O)CC[C@]4(C)[C@H]3CC[C@@]21C,-1,-1.2,14,5,-19
C(=N\N1CCN(C2c3ccccc3-c3ccccc32)CC1)/c1ccncc1,1,x,-14,68*,-63
Cc1cc2c(cc1C)CSC(c1ccccc1OC(=O)C(C)(C)C)SC2,5,-0.4,-3,64*,-28
Cn1cc(CNC(=O)c2cc(-c3ccc(Br)cc3)nc3ccccc23)cn1,8.8*,-0.28,x,-5,x
COCCCn1c(=S)[nH]c2c(sc3ccccc32)c1=O,4,57*,x,34,x
O=C(c1ccco1)N1CCN(c2ncnc3c2oc2ccccc23)CC1,2,-1.9,-15,-8,13
CC(=O)OCC1=C(C(=O)O)N2C(=O)C(NC(=O)CCn3nc(C(F)(F)F)c(Br)c3C3CC3)C2SC1 (configuration not stated),0,0.54,x,-2,x
CN(Cc1ccccc1)C(=S)NC(=O)C1CCCCC1,-1,14*,6,2,-30
Cc1cc(C(=O)Nc2sc3c(c2C#N)CCCC3)no1,5,3.7*,-9,6,-14
SMILES,RAM inhibit,Cl transport mod,Yeast life ext,WT yeast gro inh,BB579 growth dn
Cc1cc(N2C(=O)C(=O)/C(=C(/O)c3ccc(F)cc3)C2c2cccc(Br)c2)no1 (configuration not stated),2,-1.9,1,-10,-11
Cc1ccc(S(=O)(=O)NC(C)(C)CN2CCc3ccccc3C2)cc1,x,-1.4,x,x,x
CC1=C(C(=O)N(C)C)C(c2ccc(C)s2)NC(=S)N1 (configuration not stated),2,0.076,x,6,x
CC(=O)C1=C(C)N(Cc2ccccc2)C(=O)N[C@@H]1c1cccc(C(F)(F)F)c1,1,1.9,29*,28,-27
O=C(COC(=O)C1CC(O)CN1S(=O)(=O)c1ccc(Cl)cc1)c1ccccc1Cl (configuration not stated),3,-1.1,3,2,-22
CC1CCC(C(C)C)C(OC(=O)Cn2c(-c3ccc(Br)cc3)[n+](C)c3ccccc32)C1 (configuration not stated),0,-0.27,x,66*!,x
